Laboratory results reported in ChEMBL document CHEMBL3751714, “Antileishmanial activity of novel indolyl-coumarin hybrids: Design, synthesis, biological evaluation, molecular docking study and in silico ADME prediction” (Bioorg Med Chem Lett, 2016).
≈ marks a conversion by molar mass, not a printed value.

Legend:
Leishmania donovani [1] = assay: Antileishmanial activity against promastigotes of Leishmania donovani MHOM/IN/80/DD8 after 72 hrs by MTT assay; format: functional, organism-based; settings: MHOM/IN/80/DD8, 72 h
Outline: (§1)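 Cultured L. donovani promastigotes (strain […]) were exposed to the compounds. Viability was read by a modified MTT assay, in which formazan output tracks metabolically active cells. The concentration that cut growth by 50% (IC50) was found by graphic interpolation.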

[2] = Antioxidant activity of the compound assessed as DPPH radical scavenging after 30 mins by spectrophotometric analysis; format: physicochemical
Outline: (§2)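 DPPH radical scavenging assay. The control contained all reagents except the test compound. % scavenging = [(A control − A sample)/[…]] × 100, taken from absorbance readings.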

HeLa = assay: Cytotoxicity against human HeLa cells assessed as cell viability at 100 ug/ml by microscopic analysis; format: cell-based
Outline: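 HeLa cells were treated at 100 μg/mL and assessed by the MTT method. Cells were also viewed under a microscope at 10X magnification.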

[3] = Antioxidant activity assessed as ABTS radical scavenging activity by TEAC assay; format: physicochemical
[4] = Antioxidant activity of the compound; format: physicochemical; outline: as §2
Leishmania major [5] = assay: Antileishmanial activity against promastigotes of Leishmania major MHOM/IL/67/LRC-L43 assessed as parasite growth inhibition after 24 hrs by uranyl acetate/ magnesium uranyl acetate/lead citrate staining-based electron microscopic analysis; format: functional, organism-based; settings: MHOM/IL/67/LRC-L43, 24 h
Leishmania donovani [6] = assay: Antileishmanial activity against promastigotes of Leishmania donovani assessed as parasite growth inhibition; format: functional, organism-based; outline: as §1
Leishmania major [7] = assay: Antileishmanial activity against stationary-phase promastigotes of Leishmania major MRHO/IR/75/ER assessed as parasite growth inhibition after 48 hrs by Neubar chamber method; format: functional, organism-based

| Structure (SMILES) | IC50 [2] | IC50 (Leishmania donovani [1]) | also measured |
| --- | --- | --- | --- |
| O=C(CC(c1ccccc1Cl)c1c[nH]c2ccccc12)c1c(O)c2ccccc2oc1=O (configuration not stated) | 39.62 mg/L (≈ 89.3 µM) | 102 mg/L (≈ 230 µM) |  |
| COc1ccc(OC)c(C(CC(=O)c2c(O)c3ccccc3oc2=O)c2c[nH]c3ccccc23)c1 (configuration not stated) | 19.02 mg/L (≈ 40.5 µM) | 99 mg/L (≈ 211 µM) |  |
| N#Cc1ccc(C(CC(=O)c2c(O)c3ccccc3oc2=O)c2c[nH]c3ccccc23)cc1 (configuration not stated) | 13.74 mg/L (≈ 31.6 µM) | 102 mg/L (≈ 234 µM) |  |
| O=c1oc2ccccc2cc1C1=Nn2c(nnc2-c2ccccc2)SC1 |  |  | IC50 [3]: 39.9 mg/L (≈ 111 µM) |
| COc1ccc(C(CC(=O)c2c(O)c3ccccc3oc2=O)c2c[nH]c3ccccc23)cc1 (configuration not stated) | 16.21 mg/L (≈ 36.9 µM) | 174 mg/L (≈ 396 µM) |  |
| O=C(/C=C/c1ccc(O)c(O)c1)c1ccc(O)cc1O [BUTEIN] |  |  | IC50 [4]: 3.3 mg/L (≈ 12.1 µM) |
| Cc1cc(C(C)(C)C)c(O)c(C(C)(C)C)c1 [BUTYLATED HYDROXYTOLUENE] | 16.5 mg/L (≈ 74.9 µM) |  |  |
| C=CC(C)(C)c1cc(/C=C/C(=O)c2ccc(O)cc2)c(OC)cc1O [LICOAGROCHACONE A] |  |  | IC50 (Leishmania major [5]): 2.5 mg/L (≈ 7.39 µM); IC50 (Leishmania donovani [6]): 2.7 µM |
| CC(C)=CCC/C(C)=C/CC/C(C)=C/COc1ccc2ccc(=O)oc2c1 [UMBELLIPRENIN] |  |  | IC50 (Leishmania major [7]): 13.3 µM |

Further lines, with some results ahead:

| IC50 [2] | Structure (SMILES) | IC50 (Leishmania donovani [1]) | also measured |
| --- | --- | --- | --- |
| 71.08 mg/L (≈ 161 µM) | O=C(CC(c1ccc(O)c(O)c1)c1c[nH]c2ccccc12)c1c(O)c2ccccc2oc1=O (configuration not stated) | 231 mg/L (≈ 523 µM) |  |
| 47.35 mg/L (≈ 111 µM) | O=C(CC(c1ccc(F)cc1)c1c[nH]c2ccccc12)c1c(O)c2ccccc2oc1=O (configuration not stated) | 156 mg/L (≈ 364 µM) |  |
| 58.91 mg/L (≈ 138 µM) | O=C(CC(c1ccc(O)cc1)c1c[nH]c2ccccc12)c1c(O)c2ccccc2oc1=O (configuration not stated) | 288 mg/L (≈ 676 µM) |  |
| 13.49 mg/L (≈ 28.2 µM) | O=C(CC(c1c(Cl)cccc1Cl)c1c[nH]c2ccccc12)c1c(O)c2ccccc2oc1=O (configuration not stated) | 95 mg/L (≈ 199 µM) | Activity (HeLa): Non-toxic |
| 13.24 mg/L (≈ 28.2 µM) | COc1ccc(C(CC(=O)c2c(O)c3ccccc3oc2=O)c2c[nH]c3ccccc23)c(OC)c1 (configuration not stated) | 250 mg/L (≈ 531 µM) |  |
| 46.35 mg/L (≈ 104 µM) | O=C(CC(c1ccc(Cl)cc1)c1c[nH]c2ccccc12)c1c(O)c2ccccc2oc1=O (configuration not stated) | 125 mg/L (≈ 282 µM) |  |
| 12.4 mg/L (≈ 30.3 µM) | O=C(CC(c1ccccc1)c1c[nH]c2ccccc12)c1c(O)c2ccccc2oc1=O (configuration not stated) | 95.5 mg/L (≈ 233 µM) |  |
| 63.16 mg/L (≈ 135 µM) | COc1ccc(C(CC(=O)c2c(O)c3ccccc3oc2=O)c2c[nH]c3ccccc23)cc1OC (configuration not stated) | 212 mg/L (≈ 452 µM) |  |
| 12.8 mg/L (≈ 72.7 µM) | O=C1O[C@H]([C@@H](O)CO)C(O)=C1O [ASCORBIC ACID] |  |  |
